Test results as given in ChEMBL document CHEMBL1157486, “2-Substituted-16-ene-22-thia-1alpha,25-dihydroxy-26,27-dimethyl-19-norvitamin D3 analogs: Synthesis, biological evaluation, and crystal structure” (Bioorg Med Chem, 2008).
pEC50: −log10 of the molar value. Several values for one entry are separate records, joined by “and”; a condition that tells them apart may be missing. Equal values may be shown once.

These compounds were tested on Bone marrow cell (assay: Effect on osteoclast formation in ddY mouse bone marrow cells co cultured with […] after 7 days). Conditions: Mus musculus, ddY, Bone marrow cell, 168 h.

First: CCC(O)(CC)CSC(C)C1=CCC2/C(=C/C=C3\C[C@@H](O)[C@H](OCCO)[C@H](O)C3)CCC[C@]12C (stereo partly specified)
Second: [H][C@@]12CC=C([C@@H](C)SCC(O)(CC)CC)[C@@]1(C)CCC/C2=C\C=C1/C[C@@H](O)[C@H](OCCO)[C@H](O)C1 (stereo partly specified)
The pEC50 of the first is 0.80 log units higher: 10.46 for the first, 9.66 for the second. The first is the more potent here.

For C=C1/C(=C\C=C2/CCC[C@]3(C)[C@@H]([C@H](C)CCCC(C)(C)O)CC[C@@H]23)C[C@@H](O)C[C@@H]1O [CALCITRIOL], the pEC50 was 8.70.

Same assay, conditions: bone marrow cell

First: CCC(O)(CC)CSC(C)C1=CCC2/C(=C/C=C3/C[C@@H](O)[C@H](OCCO)[C@H](O)C3)CCC[C@]12C (stereo partly specified)
Second: [H][C@@]12CC=C([C@@H](C)SCC(O)(CC)CC)[C@@]1(C)CCC/C2=C\C=C1\C[C@@H](O)[C@H](OCCO)[C@H](O)C1 (stereo partly specified)
The pEC50 of the first is 1.03 log units higher: 10.40 for the first, 9.37 for the second.

Each compound was assayed against T1, Vitamin D3 receptor (Rattus norvegicus) (UniProt P13053) (assay: Displacement of [3H]1-alpha,25-(OH)2D3 from rat recombinant VDR expressed in Escherichia coli BL21 (DE3)). Conditions: not given.
T1 sequence (whole entry): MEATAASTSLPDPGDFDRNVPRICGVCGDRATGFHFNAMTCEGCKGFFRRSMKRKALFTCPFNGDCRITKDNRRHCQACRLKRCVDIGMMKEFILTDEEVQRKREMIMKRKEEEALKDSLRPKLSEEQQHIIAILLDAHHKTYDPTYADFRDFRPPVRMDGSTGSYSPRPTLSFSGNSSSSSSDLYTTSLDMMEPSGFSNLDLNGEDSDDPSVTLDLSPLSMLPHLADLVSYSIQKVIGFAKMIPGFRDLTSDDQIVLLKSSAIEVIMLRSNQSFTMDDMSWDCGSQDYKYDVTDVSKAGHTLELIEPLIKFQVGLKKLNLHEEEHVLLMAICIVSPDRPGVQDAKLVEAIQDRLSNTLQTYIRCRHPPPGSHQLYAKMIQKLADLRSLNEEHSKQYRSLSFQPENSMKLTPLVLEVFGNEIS
Summary of the method: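 Rat VDR-LBD lysate (sonicated cells) diluted ~1000-fold in 50 mM Tris pH 7.5 with 100 mM KCl, 5 mM DTT, 0.5% CHAPS and BSA 100 µg/mL. Ligand in EtOH preincubated 1 h at room temperature, then [3H]1α,25-(OH)2D3 (~5000 dpm) added for 18 h at 4 °C. Free ligand removed with dextran-coated charcoal, and bound fraction counted by scintillation. At least twice in duplicate.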

First: CCC(O)(CC)CCS[C@H](C)C1=CC[C@H]2/C(=C/C=C3C[C@@H](O)C[C@H](O)C3)CCC[C@]12C
Second: CCC(O)(CC)CCS[C@@H](C)C1=CC[C@H]2/C(=C/C=C3C[C@@H](O)C[C@H](O)C3)CCC[C@]12C
The Activity of the first is lower: 4% for the first, 100% for the second.

Compared with CCC(O)(CC)CS[C@H](C)C1=CC[C@H]2/C(=C/C=C3C[C@@H](O)C[C@H](O)C3)CCC[C@]12C, CCC(O)(CC)CS[C@@H](C)C1=CC[C@H]2/C(=C/C=C3C[C@@H](O)C[C@H](O)C3)CCC[C@]12C is higher in Activity: 6% for the first, 60% for the second.

Going from CCC(O)(CC)CCCS[C@@H](C)C1=CC[C@H]2/C(=C/C=C3C[C@@H](O)C[C@H](O)C3)CCC[C@]12C to CCC(O)(CC)CCCS[C@H](C)C1=CC[C@H]2/C(=C/C=C3C[C@@H](O)C[C@H](O)C3)CCC[C@]12C, the Activity falls from 100% to 8%.

C=C1/C(=C\C=C2/CCC[C@]3(C)[C@@H]([C@H](C)CCCC(C)(C)O)CC[C@@H]23)C[C@@H](O)C[C@@H]1O [CALCITRIOL] gave an Activity of 100%.

With CCC(O)(CC)CSC(C)C1=CCC2/C(=C/C=C3C[C@@H](O)C(C)(O)[C@H](O)C3)CCC[C@]12C (stereo partly specified) the Activity was 18% and 1%.
CCC(O)(CC)CS[C@H](C)C1=CC[C@H]2/C(=C/C=C3C[C@@H](O)C(C)(O)[C@H](O)C3)CCC[C@]12C (stereo partly specified) was tested, and the Activity was 12% and 0.5%.

These compounds were tested against Vitamin D3 receptor (Homo sapiens) (UniProt P11473) (assay: Increase in human VDR-mediated transcriptional activity in african green monkey COS7 cells after 24 hrs by luciferase assay). Conditions: not given.

Compared with CCC(O)(CC)CSC(C)C1=CCC2/C(=C/C=C3/C[C@@H](O)[C@](C)(O)[C@H](O)C3)CCC[C@]12C (stereo partly specified), CCC(O)(CC)CSC(C)C1=CCC2/C(=C/C=C3\C[C@@H](O)[C@](C)(O)[C@H](O)C3)CCC[C@]12C (stereo partly specified) is 2.05 log units higher in pEC50: 8.72 for the first, 10.77 for the second. The second is the more potent here.

Going from CCC(O)(CC)CSC(C)C1=CCC2/C(=C/C=C3\C[C@@H](O)[C@H](OCCO)[C@H](O)C3)CCC[C@]12C (stereo partly specified) to [H][C@@]12CC=C([C@@H](C)SCC(O)(CC)CC)[C@@]1(C)CCC/C2=C\C=C1/C[C@@H](O)[C@H](OCCO)[C@H](O)C1 (stereo partly specified), the pEC50 falls from 11.68 to 10.62 (1.06 log units).

First: [H][C@@]12CC=C([C@@H](C)SCC(O)(CC)CC)[C@@]1(C)CCC/C2=C\C=C1/C[C@@H](O)[C@@](C)(O)[C@H](O)C1 (stereo partly specified)
Second: [H][C@@]12CC=C([C@@H](C)SCC(O)(CC)CC)[C@@]1(C)CCC/C2=C\C=C1\C[C@@H](O)[C@@](C)(O)[C@H](O)C1 (stereo partly specified)
The pEC50 of the first is 1.57 log units lower: 8.35 for the first, 9.92 for the second.

Going from CCC(O)(CC)CS[C@H](C)C1=CC[C@H]2/C(=C/C=C3C[C@@H](O)C(=CCO)[C@H](O)C3)CCC[C@]12C [listing 1 of 2 here] to CCC(O)(CC)CSC(C)C1=CCC2/C(=C/C=C3C[C@@H](O)C(=CCO)[C@H](O)C3)CCC[C@]12C (stereo partly specified) [listing 1 of 2 here], the pEC50 falls from 10.54 to 10.07 (0.47 log units). The first is the more potent here.

Going from CCC(O)(CC)CSC(C)C1=CCC2/C(=C/C=C3/C[C@@H](O)[C@H](OCCO)[C@H](O)C3)CCC[C@]12C (stereo partly specified) to [H][C@@]12CC=C([C@@H](C)SCC(O)(CC)CC)[C@@]1(C)CCC/C2=C\C=C1\C[C@@H](O)[C@H](OCCO)[C@H](O)C1 (stereo partly specified), the pEC50 falls from 10.57 to 9.94 (0.63 log units).

Going from CCC(O)(CC)CS[C@H](C)C1=CC[C@H]2/C(=C/C=C3C[C@@H](O)C(=CCO)[C@H](O)C3)CCC[C@]12C [listing 2 of 2 here] to CCC(O)(CC)CSC(C)C1=CCC2/C(=C/C=C3C[C@@H](O)C(=CCO)[C@H](O)C3)CCC[C@]12C (stereo partly specified) [listing 2 of 2 here], the pEC50 rises from 9.70 to 10.59 (0.89 log units).
